Compound activity as filed in PubChem BioAssay.
IDH1 R132H inh = inhibitors of IDH1 R132H reductase, primary screen, biochemical, plate reader, single point. diaphorase/resazurin fluorescence, 60 min. AID 624101, 2012. inhibition, % at 10 µM. 70,000 tested, 0.18% active. Isocitrate dehydrogenase [NADP] cytoplasmic (Homo sapiens), O75874; in the data active = inhibition above about 34%; inconclusive = no clear call, values can overlap the other calls; inactive = below about 11%;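 note: 0% = DMSO and 100% = no enzyme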
T cruzi growth-1 = T. cruzi intracellular proliferation inhibitors, primary screen, cell-based, beta-gal Tulahuen parasites, NIH3T3 host, luminescence; inhibition, % at 8.34 µM; T. cruzi beta-gal in NIH3T3, GalScreen luminescence, 90 h; 77,000 tested, 5.9% active;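 active = mean inhibition above about 93%, with at least 55% of replicates each passing it, limit read from the data, passing the limit was not always enough; inconclusive = only one of those two conditions holds; inactive = neither condition holds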
KDM4C inh = inhibitors of GASC-1 (KDM4C) histone demethylase, primary screen, biochemical, single concentration HTS | GST-KDM4C 2-372, H3K9me3 peptide, LANCE TR-FRET | inhibition, % at 12.5 µM | 96,000 tested, 0.15% active | AID 720574, 2013;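 active = mean replicate inhibition above about 25%, with at least 55% of replicates also reaching it, limit read from the data, passing the limit was not always enough; inconclusive = only one of those two conditions met; inactive = neither condition met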
Target sequence (Q9H3R0 2-372 limits assumed): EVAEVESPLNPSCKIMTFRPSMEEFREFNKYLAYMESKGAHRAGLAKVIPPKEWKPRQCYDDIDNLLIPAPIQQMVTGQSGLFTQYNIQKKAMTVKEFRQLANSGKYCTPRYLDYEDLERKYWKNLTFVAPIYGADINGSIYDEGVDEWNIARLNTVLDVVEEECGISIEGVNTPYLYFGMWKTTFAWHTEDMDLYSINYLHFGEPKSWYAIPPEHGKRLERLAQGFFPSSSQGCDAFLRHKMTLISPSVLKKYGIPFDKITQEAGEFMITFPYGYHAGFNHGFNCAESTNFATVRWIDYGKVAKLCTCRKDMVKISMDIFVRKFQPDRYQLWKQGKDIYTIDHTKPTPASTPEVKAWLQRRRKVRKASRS
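Test system – GST-tagged GASC-1 (JMJD2C) catalytic fragment, aa 2-372 · Medium – HEPES buffer, pH 7.5, plus ascorbate · Reagent – H3K9me3 peptide with Fe(II)/2OG · Compound – one test concentration per compound · Timing – 30 min reaction, 60 min detection, RT · Technique – TR-FRET with Eu antibody and ULight streptavidin, EDTA stop · Read-out basis – inhibition from TR-FRET ratio decrease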
T cruzi growth-2 = T. cruzi intracellular proliferation inhibitors, confirmation, cell-based, NIH3T3 host, beta-gal parasite, luminescence, cherry-pick. shares compounds with T cruzi growth-1. T. cruzi beta-gal in NIH3T3, GalScreen luminescence, 90 h. inhibition, % at 8.35 µM. 5,600 tested, 72% active;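 active = mean replicate inhibition above about 95% and at least 55% of replicates individually reaching it, limit read from the data; inconclusive = only one of the two criteria is met; inactive = neither criterion is met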
T cruzi growth-3 = inhibitors of intracellular T. cruzi replication, confirmation, NIH3T3 host cells, beta-gal parasites, cherry-pick, set 2; shares compounds with T cruzi growth-1; T. cruzi beta-gal in NIH3T3, GalScreen luminescence, 90 h; inhibition, % at 2.09 µM; 5,600 tested, 21% active; AID 651740, 2012;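 active = mean inhibition above about 95%, with at least 55% of replicates also reaching it, limit read from the data; inconclusive = meets just one of the two conditions; inactive = meets neither condition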;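 note: plate controls were neutral control median for no effect and positive control median for full effect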
NIH3T3 tox = cytotoxicity in mouse NIH/3T3 fibroblasts, confirmation, cytotoxicity control for T. cruzi proliferation inhibitor project, cell-based, cherry-pick, single point | shares compounds with T cruzi growth-1 | NIH/3T3 viability, CellTiter-Glo ATP luminescence, 90 h | cytotoxicity (signal decrease), % at 8.35 µM | 5,600 tested, 14% active;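 active = mean signal decrease across replicates above about 35% based on untreated-well scatter, with enough replicates individually passing, limit read from the data; inconclusive = no rule stated though some were filed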;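 note: 0% = median of neutral control wells and 100% = median of positive control wells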
NIH3T3 tox 2 = NIH/3T3 fibroblast cytotoxicity, confirmation, cytotoxicity control, cell-based, cherry-pick, single point, set 2; NIH/3T3 viability, CellTiter-Glo ATP luminescence, 90 h; inhibition, % at 24.9 µM; 5,600 tested, 56% active; shares compounds with T cruzi growth-1; AID 651744, 2012;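 active = mean loss of cell viability signal at or above a set limit, and enough replicates individually reaching it; inconclusive = meets only the mean limit or only the replicate share; inactive = meets neither condition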;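 note: 0% = median of neutral control wells and 100% = median of positive control wells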
The depositor's hits bear a star; ? = inconclusive; / = not tested or not shown. The entries come from a sample that favours hits as a whole.

SMILES	IDH1 R132H inh	T cruzi growth-1	KDM4C inh	T cruzi growth-2	T cruzi growth-3	NIH3T3 tox	NIH3T3 tox 2
CC(C)CC#Cc1ccc2c(c1)O[C@@H](CN(C)C(=O)C1CCC1)[C@@H](C)CN([C@@H](C)CO)S2(=O)=O	/	105*	3	104*	74	-19	96*
COc1ccc(-c2cnc3c(c2)C(=O)N([C@H](C)CO)C[C@H](C)[C@@H](CN(C)C(=O)Cc2ccncc2)O3)cc1	10	112*	-1	55	59	-31	-7
COCCNC[C@@H]1[C@@H](c2ccccc2)[C@@H](CO)N1c1nc(C)c(C)s1	/	87	-2	/	/	/	/
Cc1cccc(C)c1NC(=O)COc1cc(O)c2c(=O)cc(-c3ccccc3)oc2c1	0	/	/	/	/	/	/
COc1cccc(C#Cc2cnc3c(c2)C(=O)N([C@@H](C)CO)C[C@H](C)[C@@H](CN(C)C(=O)C2CCCCC2)O3)c1	/	117*	-2	107*	63	-11	29
COc1c(CCC(=O)O)c(O[C@@H]2O[C@H](CO)[C@@H](O)[C@H](O)[C@H]2O)cc2occc12	0	/	/	/	/	/	/
CCCC#Cc1ccc2c(c1)O[C@@H](CN(C)C(=O)CC1CC1)[C@@H](C)CN([C@H](C)CO)S2(=O)=O	-1	73	-1	/	/	/	/
CC(=O)N1[C@H](CO)[C@H](c2ccccc2)[C@H]1CN(CC1CCC1)C(=O)CN(C)C	/	101*	-2	?	0	-23	-13
COc1ccc(CNc2nc3nc(C)cc(=O)n3[nH]2)cc1OC	0	/	/	/	/	/	/
O=C(C[C@@H]1C[C@H]2c3cc(NS(=O)(=O)c4ccccc4)ccc3O[C@H]2[C@@H](CO)O1)N1CCCCC1	0	101*	-3	70	-9	-2	16
Cc1cc(Cl)ccc1N(CC(=O)Nc1c(C)n(C)n(-c2ccccc2)c1=O)S(C)(=O)=O	0	/	/	/	/	/	/
COc1ccc(S(=O)(=O)N(C)C[C@H]2OCCCC[C@H](C)Oc3ccc(NC(=O)C4CCCCC4)cc3C(=O)N([C@@H](C)CO)C[C@@H]2C)cc1	/	106*	-1	105*	79	0	-26
C[C@@H]1CCCCO[C@@H](CN(C)Cc2ccc3c(c2)OCO3)[C@@H](C)CN([C@H](C)CO)C(=O)c2cc(NS(=O)(=O)c3ccc(Cl)cc3)ccc2O1	/	90	-1	/	/	/	/
COc1ccc(CN(C)C[C@H]2Oc3ccc(NC(=O)Nc4cccc5ccccc45)cc3C(=O)N([C@H](C)CO)C[C@@H]2C)cc1	-1	-2	-1	/	/	/	/
C[C@@H]1CN([C@@H](C)CO)C(=O)c2cc(NS(=O)(=O)c3ccc(Cl)cc3)ccc2O[C@H]1CN(C)S(=O)(=O)c1ccc(Cl)cc1	2	39	0	/	/	/	/
N#C[C@@H]1[C@@H](c2ccc(C#Cc3cccc(F)c3)cc2)[C@H](CO)N1C(=O)C1CC1	/	93	-5	/	/	/	/
O=C(CN1CCOCC1)N1CCCCN2[C@H](C1)[C@@H](c1ccc(/C=C/c3ccccc3)cc1)[C@@H]2CO	/	83	-2	/	/	/	/
COc1cc(OC)c(C2=NOC(C(=O)Nc3sc4c(c3C#N)CCC4)C2)cc1Cl (stereo unspecified)	0	/	/	/	/	/	/
CC(C)CC#Cc1ccc2c(c1)O[C@H](CN(C)CC1CCOCC1)[C@@H](C)CN([C@@H](C)CO)S2(=O)=O	0	106	-2	/	/	/	/
Cc1noc(C)c1NC(=O)N(C)C[C@@H]1Oc2ccc(N(C)C)cc2C(=O)N([C@H](C)CO)C[C@H]1C	/	106*	1	-94	3	-18	10
Cc1ccc(N(C(C)C(=O)Nc2ccc(I)cc2)S(C)(=O)=O)cc1C (stereo unspecified)	0	/	/	/	/	/	/
CCN(CC(=O)Nc1cc([N+](=O)[O-])ccc1C)S(=O)(=O)c1ccc2ccccc2c1	0	/	/	/	/	/	/
CCCNC(=O)N1[C@H](C#N)[C@H](c2ccc(-c3ccccc3F)cc2)[C@@H]1CO	/	91	/	/	/	/	/
C=CCn1c2ccccc2c2nnc(SCC(=O)c3ccc(C)cc3)nc21	0	/	/	/	/	/	/
C[C@H]1CCCCO[C@@H](CN(C)S(=O)(=O)c2ccccc2)[C@@H](C)CN([C@@H](C)CO)C(=O)c2cc(NS(=O)(=O)c3ccc(F)cc3)ccc2O1	1	101*	-1	107*	64	-5	12
SMILES	IDH1 R132H inh	T cruzi growth-1	KDM4C inh	T cruzi growth-2	T cruzi growth-3	NIH3T3 tox	NIH3T3 tox 2
S=C1NCCN1CCOc1ccccc1	-1	/	/	/	/	/	/
O=C(Nc1cccc(F)c1)N[C@H]1CC[C@H](CCNS(=O)(=O)c2cccc(Cl)c2)O[C@H]1CO	-1	163*	-2	103*	30	-15	-1
C[C@H]1CN([C@@H](C)CO)C(=O)c2cc(C#CC3CCCCC3)cnc2O[C@@H]1CN(C)S(=O)(=O)c1ccc(F)cc1	0	108*	-1	100*	91	13	95*
O=C(NC1CCCC1)N1CCCCN2[C@H](C1)[C@H](c1ccc(/C=C/c3ccccc3)cc1)[C@@H]2CO	/	104*	-2	104*	78	3	105*
CC(C)C#Cc1ccc([C@@H]2[C@@H](C#N)N(C(=O)C3CCC3)[C@H]2CO)cc1	/	?	-2	101*	77	20	33*
COC(=O)c1ccc(C2C(C(=O)c3cc4ccccc4o3)C(=O)C(=O)N2Cc2ccncc2)cc1 (stereo unspecified)	1	/	/	/	/	/	/
N#C[C@@H]1[C@@H](c2ccc(C3=CCCCC3)cc2)[C@@H](CO)N1S(=O)(=O)c1ccccc1	/	96*	2	102*	56	55*	60*
C[C@@H]1CN([C@@H](C)CO)S(=O)(=O)c2ccc(-c3ccncc3)cc2O[C@@H]1CN(C)Cc1cccnc1	/	68	/	/	/	/	/
C[C@@H]1CN([C@@H](C)CO)S(=O)(=O)c2ccc(-c3ccncc3)cc2O[C@H]1CN(C)C(=O)c1cccc(F)c1	-2	111*	-2	96*	87	10	25*
CCCc1cc(=O)[nH]c(SCC(=O)Nc2ccccc2C)n1	0	/	/	/	/	/	/
Cc1[nH]c2ccccc2c1C(=O)CSc1nc2sc(C)c(C)c2c(=O)n1-c1ccccc1	0	/	/	/	/	/	/
Cc1cccc(-c2ccc([C@H]3[C@@H](CO)N4CCCCN(C(=O)c5ccc6c(c5)OCO6)C[C@H]34)cc2)c1	/	120*	-2	98*	105*	44*	107*
